Results as given in ChEMBL document CHEMBL1148287, “Design of potent, selective, and orally bioavailable inhibitors of cysteine protease cathepsin k” (J Med Chem, 2004).

What was measured:
Cathepsin K [1] = biological target: T1, Cathepsin K (Homo sapiens, UniProt P43235); assay: Concentration required to inhibit 50% of cysteine protease cathepsin K of human
T1 sequence (P43235 whole entry): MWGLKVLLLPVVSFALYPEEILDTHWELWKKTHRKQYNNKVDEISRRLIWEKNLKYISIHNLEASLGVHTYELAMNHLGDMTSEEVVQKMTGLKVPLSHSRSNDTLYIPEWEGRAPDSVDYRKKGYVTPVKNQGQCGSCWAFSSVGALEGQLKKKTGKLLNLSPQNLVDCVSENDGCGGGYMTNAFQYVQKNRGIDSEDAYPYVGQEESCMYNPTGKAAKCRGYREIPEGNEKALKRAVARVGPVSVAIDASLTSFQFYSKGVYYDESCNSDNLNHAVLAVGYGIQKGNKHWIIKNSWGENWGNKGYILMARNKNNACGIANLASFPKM
Procedure, shortened: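 Reactions were started by adding inhibitor plus substrate to enzyme. AMC fluorescence (ex 360/em 440) progress curves were followed over 2.3 h at varied inhibitor concentrations. IC50 was fitted as rate = Vmax/(1+[I]/IC50).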

Cathepsin K [2] = biological target: T2, Cathepsin K (Rattus norvegicus, UniProt O35186); assay: Inhibition of cysteine protease cathepsin K of rat
T2 sequence (O35186 whole entry): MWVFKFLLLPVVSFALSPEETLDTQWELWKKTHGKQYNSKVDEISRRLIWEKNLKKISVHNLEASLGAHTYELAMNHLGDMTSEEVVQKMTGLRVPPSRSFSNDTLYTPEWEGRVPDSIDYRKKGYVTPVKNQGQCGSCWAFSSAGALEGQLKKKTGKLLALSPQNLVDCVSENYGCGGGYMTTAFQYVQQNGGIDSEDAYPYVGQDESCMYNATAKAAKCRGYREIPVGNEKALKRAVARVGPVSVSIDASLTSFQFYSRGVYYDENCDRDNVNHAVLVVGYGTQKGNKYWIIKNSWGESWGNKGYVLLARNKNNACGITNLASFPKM

[3] = Selectivity as ratio between IC50 against Cathepsin B and IC50 against Cathepsin K
Procedure, shortened: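 Human liver cathepsin B and recombinant human cathepsin K were each run with Cbz-Phe-Arg-AMC at 10 μM final (Km 400 and 70 μM). Both used pH 5.5 acetate/DTT/NaCl buffer, 10% DMSO, 30 °C and a 2.3 h fluorescence progress-curve read (ex 360/em 440). IC50s were fitted from rate vs [I], and the ratio of the two IC50s was taken.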

[4] = biological target: Cathepsin (H and K) (Homo sapiens) (UniProt P09668+P43235); assay: Selectivity for Cathepsins H and K, ratio of IC50; type: protein assay
Procedure, shortened: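 Human liver cathepsin H was run with L-Arg-β-naphthalamide at 50 μM final (Km 195 μM), read at ex 340/em 420. Human cathepsin K used Cbz-Phe-Arg-AMC at 10 μM, read at ex 360/em 440. Both were at pH 5.5 with DTT/NaCl and 10% DMSO at 30 °C, with 2.3 h progress curves. IC50s were fitted from rate vs [I] and ratioed.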

[5] = Selectivity as ratio between IC50 against Cathepsin L and IC50 against Cathepsin K
Procedure, shortened: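 Both assays used pH 5.5 acetate/DTT/NaCl, 10% DMSO, 30 °C and AMC fluorescence progress curves over 2.3 h. IC50s were fitted from rate vs [I] and taken as a ratio.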

[6] = Selectivity ratio between IC50 against Cathepsin S and IC50 against Cathepsin K
Procedure, shortened: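 Recombinant human cathepsin S was run with Cbz-Val-Val-Arg-AMC at 10 μM final (Km >100 μM); human cathepsin K used Cbz-Phe-Arg-AMC at 10 μM. Both were in pH 5.5 sodium acetate with 10 mM DTT, 120 mM NaCl and 10% DMSO at 30 °C, with AMC fluorescence progress curves over 2.3 h. The ratio was taken from the fitted IC50s.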

Homo sapiens = organism: Homo sapiens; assay: Selectivity as ratio between IC50 against Cathepsin V and IC50 against Cathepsin K
Procedure, shortened: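 Conditions were pH 5.5 acetate buffer with 10 mM DTT, 120 mM NaCl and 10% DMSO at 30 °C, with fluorescence progress curves over 2.3 h. The IC50 fits gave the ratio.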

[7] = Compound was tested for its cell permeability in the Madin-Darby canine kidney cell monolayer transport assay; type: ADME, Canis lupus familiaris; details: dog, MDCK; read-out: Activity
[8] = Percent instability was measured by Rat S9 liver […] metabolism assay, in vitro; type: ADME, Liver S9 fraction; details: read-out: Activity
Procedure, shortened: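 Rat S9 liver metabolism, read as % metabolized after 1 h incubation at 37 °C, run in duplicate.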

[9] = Area Under plasma concentration time curve in rat upon peroral administration; type: ADME, organism-based; details: po
Procedure, shortened: (§1)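 Rats were dosed iv into the femoral vein at 5 mg/kg or orally at 10 mg/kg, from a solution in 15% solutol/citrate buffer/0.1% ascorbic acid, pH 3.5. Blood was drawn from a jugular cannula before dosing and at 0.03–24 h, then clotted to serum. Samples were acetonitrile-precipitated with internal standard and analysed by LC-MS/MS (MRM). Parameters came from noncompartmental analysis.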

[10] = Half-life in rat; type: ADME, organism-based; details: in vivo; procedure, shortened: as §1
[11] = Bioavailability in rat; type: ADME, organism-based; details: in vivo; procedure, shortened: as §1
[12] = Peak plasma concentration in rat; type: ADME, organism-based; procedure, shortened: as §1
[13] = Maximum time required to achieve Cmax was determined in rat; type: ADME, organism-based; details: in vivo; procedure, shortened: as §1

Chain of Cathepsin (H and K) (Homo sapiens) (P09668 whole entry, looked up, one chain of several): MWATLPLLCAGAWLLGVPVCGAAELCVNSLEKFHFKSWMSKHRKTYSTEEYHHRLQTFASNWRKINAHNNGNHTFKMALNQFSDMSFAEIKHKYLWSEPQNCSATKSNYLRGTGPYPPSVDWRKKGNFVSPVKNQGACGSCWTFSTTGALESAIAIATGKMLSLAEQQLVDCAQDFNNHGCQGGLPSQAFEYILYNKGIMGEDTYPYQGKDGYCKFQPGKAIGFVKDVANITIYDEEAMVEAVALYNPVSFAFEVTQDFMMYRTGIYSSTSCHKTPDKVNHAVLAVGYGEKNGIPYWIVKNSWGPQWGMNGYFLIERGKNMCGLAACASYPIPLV

| Structure (SMILES) | IC50 (Cathepsin K [1]) [µM] | IC50 (Cathepsin K [2]) [µM] | Ratio [6] | other results |
| --- | --- | --- | --- | --- |
| CCCC[C@H](NC(=O)OC(C(C)C)C(C)C)C(=O)C(=O)Nc1ccnn1CC(C)C | 0.039 | 2.7 | 59 | Ratio [3]: > 320; Ratio [4]: > 320; Ratio [5]: 260; Ratio (Homo sapiens): 120 |
| CCCC[C@H](NC(=O)OC(C(C)C)C(C)C)C(=O)C(=O)Nc1[nH]ncc1C#N | 0.00091 |  | 3.6 |  |
| CCCC[C@H](NC(=O)OC(C(C)C)C(C)C)C(=O)C(=O)Nc1cc(C)[nH]n1 |  |  | 4.6 |  |
| CC(C)C(OC(=O)N[C@@H](C)C(=O)C(=O)NCc1cccs1)C(C)C | 0.36 |  |  |  |
| CCCC[C@H](NC(=O)OC(C(C)C)C(C)C)C(=O)C(=O)Nc1[nH]ncc1C | 0.00047 | 0.0055 | 1.7 | Papp [7]: 37 ×10⁻⁶ cm/s; metabolised [8]: 68%; Ratio [3]: 1100; Ratio [4]: 2100; Ratio [5]: 26; Ratio (Homo sapiens): 14 |
| CCCC[C@H](NC(=O)OC(C(C)C)C(C)C)C(=O)C(=O)Nc1ccnn1C1CCCCC1 | 0.022 | 1.2 |  |  |
| CCCC[C@H](NC(=O)OC(C(C)C)C(C)C)C(=O)C(=O)Nc1ccn(C)n1 | 0.00041 | 0.011 |  |  |
| CC(C)C(OC(=O)NCC(=O)C(=O)NCc1cccs1)C(C)C | 12 |  |  |  |
| CCCC[C@H](NC(=O)OC(C(C)C)C(C)C)C(=O)C(=O)Nc1ccnn1-c1ccncc1 | 0.025 | 0.47 | 5.4 | Ratio [3]: > 500; Ratio [4]: > 500; Ratio [5]: 44; Ratio (Homo sapiens): 19 |
| CCCC[C@H](NC(=O)OC(C(C)C)C(C)C)C(=O)C(=O)Nc1ccnn1C(C)C | 0.017 | 1 |  |  |
| CCCC[C@H](NC(=O)OC(C(C)C)C(C)C)C(=O)C(=O)N[C@H](C)c1ccccc1 | 0.00254 |  |  |  |
| CCCC[C@H](NC(=O)OC(C(C)C)C(C)C)C(=O)C(=O)Nc1[nH]ncc1-c1ccccc1 | 0.00021 | 0.0018 | 4.1 | Ratio [3]: 1200; Ratio [4]: 1700; Ratio [5]: 25; Ratio (Homo sapiens): 9.1 |
| CCCC[C@H](NC(=O)OC(C(C)C)C(C)C)C(=O)C(=O)Nc1[nH]ncc1Br | 0.00024 |  | 4.2 |  |
| CCCC[C@H](NC(=O)OC(C(C)C)C(C)C)C(=O)C(=O)Nc1cc(-c2ccccc2)[nH]n1 |  |  | 7 | Ratio [3]: 520; Ratio [4]: 18; Ratio [5]: 25; Ratio (Homo sapiens): 20 |
| CCCC[C@H](NC(=O)OC(C(C)C)C(C)C)C(=O)C(=O)Nc1ccon1 | 0.0051 |  |  |  |
| CCCC[C@H](NC(=O)OC(C(C)C)C(C)C)C(=O)C(=O)Nc1[nH]ncc1C(=O)OCC | 0.0017 |  | 3.6 |  |
| CCCC[C@H](NC(=O)OC(C(C)C)C(C)C)C(=O)C(=O)Nc1nccs1 | 0.04 |  |  | AUC [9]: 750 ng·h/mL; half-life [10]: 2.17 h; Papp [7]: 23 ×10⁻⁶ cm/s; bioavailability [11]: 18%; Cmax [12]: 170 ng/mL; metabolised [8]: 98%; Tmax [13]: 0.167 h |
| CCCC[C@H](NC(=O)OC(C(C)C)C(C)C)C(=O)C(=O)Nc1ccnn1CCC(C)(C)C | 0.062 | 1.6 |  |  |
| CCCC[C@H](NC(=O)OC(C(C)C)C(C)C)C(=O)C(=O)Nc1ccnn1-c1ccccc1 | 0.015 | 0.79 |  |  |
| CCCC[C@H](NC(=O)OC(C(C)C)C(C)C)C(=O)C(=O)Nc1ccc2ccccc2n1 | 0.25 |  |  |  |
